According to ChEMBL document CHEMBL4689842, “EUbOPEN Chemogenomics Library wave 1” (2021):

Test system: Fibroblast
Assay: Multiplex assay against human fibroblast
Type: toxicity, cell-based
Outline: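 Imaging took place on a CQ1 microscope at 37°C and 5% CO2 once compound had been added to live cells stained at seeding with Hoechst33342, BioTracker Green Microtubule Cytoskeleton Dye, MitoTracker Red and Annexin V Alexa Fluor 680. CellPathfinder machine-learning gating classed cells as Hoechst high-intensity objects or normal cells, classed normal cells as having healthy, pyknosed or fragmented nuclei, and classed pyknosed cells as mitotic or apoptotic. Tubulin, mitochondrial-mass and membrane-permeability phenotypes are per cents of the healthy-nucleus cells.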

[1] = 12 h, 1 µM, compound concentration 1 uM, replicate 1
[2] = 12 h, 1 µM, compound concentration 1 uM, replicate 2
[3] = 12 h, 10 µM, compound concentration 10 uM, replicate 1
[4] = 12 h, 10 µM, compound concentration 10 uM, replicate 2
[5] = 24 h, 1 µM, compound concentration 1 uM, replicate 1
[6] = 24 h, 1 µM, compound concentration 1 uM, replicate 2
[7] = 24 h, 10 µM, compound concentration 10 uM, replicate 1
[8] = 24 h, 10 µM, compound concentration 10 uM, replicate 2

For C=CC(=O)Nc1cc2c(Nc3ccc(F)c(Cl)c3)ncnc2cc1OCCCN1CCOCC1.Cl.Cl [CANERTINIB DIHYDROCHLORIDE], the “Population Apoptotic (%)” value [1] was 73%, the “Population Fragmented Nuclei (%)” value [1] was 35% and the “Population Healthy Nuclei (%)” value [1] was 53%. The “Population Hoechst High Intensity Objects (%)” value [1] was 29%, the “Population Membrane Permeable-Phenotype (%)” value [1] was 28% and the “Population Mitochondria Different-Phenotype (%)” value [1] was 21%. For the same molecule, the “Population Mitotic Cells (%)” value [1] was 26%, the “Population Normal (%)” value [1] was 70% and the “Population Pyknosed Nuclei (%)” value [1] was 10%. For the same molecule, the “Population Tubulin-Different-Phenotype (%)” value [1] was 83%, the “Total Cell Count” value [1] was 198 and the “Population Apoptotic (%)” value [2] was 100%. The “Population Fragmented Nuclei (%)” value [2] was 58%, the “Population Healthy Nuclei (%)” value [2] was 35% and the “Population Hoechst High Intensity Objects (%)” value [2] was 39%. For the same molecule, the “Population Membrane Permeable-Phenotype (%)” value [2] was 20%, the “Population Mitochondria Different-Phenotype (%)” value [2] was 66% and the “Population Mitotic Cells (%)” value [2] was 0%. For the same molecule, the “Population Normal (%)” value [2] was 60%, the “Population Pyknosed Nuclei (%)” value [2] was 5% and the “Population Tubulin-Different-Phenotype (%)” value [2] was 91%. For the same molecule, the “Total Cell Count” value [2] was 110, the “Population Apoptotic (%)” value [3] was 56% and the “Population Fragmented Nuclei (%)” value [3] was 35%. For the same molecule, the “Population Healthy Nuclei (%)” value [3] was 45%, the “Population Hoechst High Intensity Objects (%)” value [3] was 13% and the “Population Mitotic Cells (%)” value [3] was 43%. The “Population Normal (%)” value [3] was 86%, the “Population Pyknosed Nuclei (%)” value [3] was 18% and the “Population Tubulin-Different-Phenotype (%)” value [3] was 20%. For the same molecule, the “Total Cell Count” value [3] was 227, the “Population Apoptotic (%)” value [4] was 57% and the “Population Fragmented Nuclei (%)” value [4] was 60%. For the same molecule, the “Population Healthy Nuclei (%)” value [4] was 31%, the “Population Hoechst High Intensity Objects (%)” value [4] was 43% and the “Population Membrane Permeable-Phenotype (%)” value [4] was 10%. The “Population Mitochondria Different-Phenotype (%)” value [4] was 10%, the “Population Mitotic Cells (%)” value [4] was 42% and the “Population Normal (%)” value [4] was 56%. The “Population Pyknosed Nuclei (%)” value [4] was 7%, the “Population Tubulin-Different-Phenotype (%)” value [4] was 27% and the “Total Cell Count” value [4] was 160. For the same molecule, the “Population Apoptotic (%)” value [5] was 71%, the “Population Fragmented Nuclei (%)” value [5] was 26% and the “Population Healthy Nuclei (%)” value [5] was 38%. For the same molecule, the “Population Hoechst High Intensity Objects (%)” value [5] was 41%, the “Population Membrane Permeable-Phenotype (%)” value [5] was 19% and the “Population Mitochondria Different-Phenotype (%)” value [5] was 51%. The “Population Mitotic Cells (%)” value [5] was 28%, the “Population Normal (%)” value [5] was 58% and the “Population Pyknosed Nuclei (%)” value [5] was 35%. For the same molecule, the “Population Tubulin-Different-Phenotype (%)” value [5] was 64%, the “Total Cell Count” value [5] was 137 and the “Population Apoptotic (%)” value [6] was 100%. The “Population Fragmented Nuclei (%)” value [6] was 59%, the “Population Healthy Nuclei (%)” value [6] was 26% and the “Population Hoechst High Intensity Objects (%)” value [6] was 39%. For the same molecule, the “Population Membrane Permeable-Phenotype (%)” value [6] was 23%, the “Population Mitochondria Different-Phenotype (%)” value [6] was 76% and the “Population Mitotic Cells (%)” value [6] was 0%. For the same molecule, the “Population Normal (%)” value [6] was 60%, the “Population Pyknosed Nuclei (%)” value [6] was 14% and the “Population Tubulin-Different-Phenotype (%)” value [6] was 61%. The “Total Cell Count” value [6] was 81, the “Population Apoptotic (%)” value [7] was 79% and the “Population Fragmented Nuclei (%)” value [7] was 36%. For the same molecule, the “Population Healthy Nuclei (%)” value [7] was 50%, the “Population Hoechst High Intensity Objects (%)” value [7] was 12% and the “Population Membrane Permeable-Phenotype (%)” value [7] was 1%. For the same molecule, the “Population Mitochondria Different-Phenotype (%)” value [7] was 10%, the “Population Mitotic Cells (%)” value [7] was 20% and the “Population Normal (%)” value [7] was 87%. The “Population Pyknosed Nuclei (%)” value [7] was 12%, the “Population Tubulin-Different-Phenotype (%)” value [7] was 11% and the “Total Cell Count” value [7] was 220. The “Population Apoptotic (%)” value [8] was 50%, the “Population Fragmented Nuclei (%)” value [8] was 73% and the “Population Healthy Nuclei (%)” value [8] was 20%. For the same molecule, the “Population Hoechst High Intensity Objects (%)” value [8] was 44%, the “Population Membrane Permeable-Phenotype (%)” value [8] was 5% and the “Population Mitochondria Different-Phenotype (%)” value [8] was 16%. For the same molecule, the “Population Mitotic Cells (%)” value [8] was 50%, the “Population Normal (%)” value [8] was 55% and the “Population Pyknosed Nuclei (%)” value [8] was 6%. The “Population Tubulin-Different-Phenotype (%)” value [8] was 33% and the “Total Cell Count” value [8] was 159.
